Molecules are shown by their SMILES. pIC50: −log10 of the molar value.

The nature of data set [1]: Selectivity index, ratio of CC50 for African green monkey Vero cells to IC50 for epimastigote stage of Trypanosoma cruzi. Type of data set: functional. In outline:
(§1)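 Selectivity index was calculated as CC50 in Vero (T. cruzi) or THP-1 (L. infantum) cells divided by parasite IC50. Both values came from 72 h mammalian-cell MTT assays and the parasite assays; SI ≥ 3 was defined as parasite-selective.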

Data set [2] relates to Trypanosoma cruzi. The experiment in a line: Antiparasitic activity against epimastigote stage of Trypanosoma cruzi infected in Vero cells assessed as parasite growth inhibition […] by hemocytometery. Type of data set: functional, organism-based. The essentials: (§2)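 Exponential-phase T. cruzi Sylvio X10 epimastigotes (LIT medium with hiFCS) or L. (L.) infantum MHOM/BR/74/PP75 promastigotes (RPMI 1640, hemin, HEPES, 10% hiFCS) were exposed to threefold serial dilutions (0.3–300 µg/mL) for 72 h at 28 °C. Viable parasites were counted by hemocytometer with 0.25% eosin yellow. IC50 came from sigmoidal regression, given as mean ± SD.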

The nature of data set [3]: Cytotoxicity against human THP1 cells. Type of data set: cell-based. To be noted: THP-1 cells. In outline: (§3)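 Vero monolayers or THP-1 cells (made adherent with 10 ng/mL PMA), in RPMI 1640 with 10% hiFCS, were exposed to compound (0.3–300 µg/mL) for 72 h at 37 °C, 5% CO2. Viability was measured by MTT, with formazan dissolved in DMSO and read at 580 nm. % cytotoxicity was calculated against untreated cells; CC50 came from sigmoidal regression, given as mean ± SD.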

Data set [4] can be described thus: Selectivity index, ratio of CC50 for human THP1 cells to IC50 for promastigote stage of Leishmania infantum. Type of data set: functional, THP-1. The essentials:
as §1

Data set [5] concerns Trypanosoma cruzi. Briefly: Antiparasitic activity against amastigote stage of Trypanosoma cruzi infected in Vero cells assessed as parasite growth inhibition after 24 hrs by hemocytometery. Type of data set: functional, organism-based. To be noted: for pIC50: Trypanosoma cruzi, Vero, 24 h, read-out: IC50; for IC50: vero. In outline:
(§4)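 Host cells were Vero for T. cruzi (infected with tissue-derived trypomastigotes) and THP-1 (PMA-transformed, 10 ng/mL) for L. (L.) infantum (infected with late-phase promastigotes), at 1:10 cell:parasite for 24 h. Serial dilutions were given as two doses, the second on day 3 with a medium change. Read-out was % infected cells on methanol-fixed, Giemsa-stained slides (300 cells). IC50 came from sigmoidal regression; experiments in duplicate, concentrations in triplicate.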

In data set [6] the test system is Leishmania infantum. The experiment in a line: Antiparasitic activity against promastigote stage of Leishmania infantum infected in THP1 cells assessed as parasite growth inhibition […] by hemocytometery. Type of data set: functional, organism-based. To be noted: THP-1. The essentials: as §2
Data set [7] deals with Leishmania infantum. Briefly: Antiparasitic activity against amastigote stage of Leishmania infantum infected in THP1 cells assessed as parasite growth inhibition after 24 hrs by hemocytometery. Type of data set: functional, organism-based, THP-1. To be noted: for pIC50: Leishmania infantum, THP-1, 24 h, read-out: IC50. The essentials:
as §4

A short description of data set [8]: Cytotoxicity against African green monkey Vero cells. Type of data set: cell-based. To be noted: chlorocebus sabaeus. The essentials: as §3
Data set [9] in a line: Selectivity index, ratio of CC50 for African green monkey Vero cells to IC50 for amastigote stage of Trypanosoma cruzi. Type of data set: functional. In outline: as §1
Data set [10] can be described thus: Selectivity index, ratio of CC50 for human THP1 cells to IC50 for amastigote stage of Leishmania infantum. Type of data set: functional, THP-1. In outline:
as §1

For data set [11], the system named is Leishmania infantum. The experiment in a line: Antiparasitic activity against promastigote stage of Leishmania infantum assessed as parasite growth inhibition after 72 hrs by hemocytometery.

On to `O[C@@H]1Cc2cc(OC(F)(F)F)ccc2N[C@H](c2cccs2)C1`, for which the “Selectivity Index” value is listed as 0.2 in data set [1] and 4.4 in data set [4]. The pIC50 in the data set with Trypanosoma cruzi [2] is 4.06; with Trypanosoma cruzi [5], less than 3.99; in the data set with Leishmania infantum [6] it was 4.86; in the data set with Leishmania infantum [7], less than 3.99. The CC50 came out at 61.5 µM in [3] and 20.4 µM in data set [8].

For `O[C@@H]1Cc2cc(F)ccc2N[C@H](c2ccoc2)C1`, the entries for the “Selectivity Index” value in data set [1] and in data set [4] were 5.9 and 1.9, respectively. Further, the pIC50 with Trypanosoma cruzi [2] is 3.75; in the data set on Trypanosoma cruzi [5], less than 3.39; in the data set on Leishmania infantum [6], 3.44; in the data set with Leishmania infantum [7], less than 3.39. The CC50 stood at 689 µM in data set [3] and 1040 µM in [8].

With `Cc1ccsc1[C@@H]1C[C@H]2Cc3ccccc3N1O2` (racemic), the “Selectivity Index” value in data set [9] is recorded as 3.4; in data set [1] it was 16.4; in data set [10], 1; in data set [4] it was 6.7. For the same molecule, the pIC50 is 4.56 with Trypanosoma cruzi [2], 4.25 with Leishmania infantum [11], 3.87 with Trypanosoma cruzi [5] and 3.43 in the data set with Leishmania infantum [7]. Moreover, the CC50 in [3] came to 377 µM; in [8] it was 453 µM.

For the molecule `Clc1ccc2c(c1)C[C@@H]1C[C@@H](c3ccc(Br)s3)N2O1` (racemic), the “Selectivity Index” value in data set [9] is given as 69.8; in data set [1] it was 113.4; in data set [10], more than 25.9; in [4], more than 117.9. Moreover, the pIC50 in the data set on Trypanosoma cruzi [2] was 4.83; with Leishmania infantum [11], 4.84; in the data set on Trypanosoma cruzi [5], 4.62; in the data set on Leishmania infantum [7], 4.19. Moreover, the CC50 in data set [3] was more than 1690 µM; in [8] it was 1660 µM.

In the case of `Fc1ccc2c(c1)C[C@@H]1C[C@@H](c3cccs3)N2O1` (racemic), the “Selectivity Index” value in data set [9] is 13.5; in data set [1] it was 13.5; in data set [10] it was 5.6; in data set [4], 86.6. Also, the pIC50 in the data set with Trypanosoma cruzi [2] was 3.98; in the data set with Leishmania infantum [11] it was 4.94; in the data set on Trypanosoma cruzi [5], 3.99; with Leishmania infantum [7], 3.75. Also, the results for the CC50 in data set [3] and in data set [8] were 991 µM and 1400 µM, respectively.

With `Cc1ccc([C@@H]2C[C@H]3Cc4ccccc4N2O3)o1` (racemic), the entries for the “Selectivity Index” value in data set [1], in [10] and in [4] were 5.7, 1 and 14.5, respectively. Besides, the negative logarithm of the IC50 (pIC50) is 4.03 in the data set on Trypanosoma cruzi [2], 4.56 in the data set on Leishmania infantum [11], less than 3.38 in the data set on Trypanosoma cruzi [5] and 3.40 in the data set with Leishmania infantum [7]. The CC50 is 394 µM in [3] and 533 µM in [8].

In the case of `c1csc([C@@H]2C[C@H]3Cc4ccccc4N2O3)c1` (relative stereo), the “Selectivity Index” value in data set [1] was determined as 11.6; in [10], 1.8; in data set [4], 45.7. The pIC50 in the data set on Trypanosoma cruzi [2] is 3.70; in the data set with Leishmania infantum [11], 4.80; with Trypanosoma cruzi [5], less than 3.39; in the data set with Leishmania infantum [7] it was 3.39. Also, the CC50 in [3] was 727 µM; in [8], 2310 µM.

Take `O[C@@H]1Cc2ccccc2N[C@H](c2cccs2)C1` (relative stereo): the “Selectivity Index” value in data set [1] came to 4.5; in [10], 5.6; in [4] it was 5.3. Besides, the pIC50 in the data set on Trypanosoma cruzi [2] was 3.66; in the data set on Leishmania infantum [11], 3.84; in the data set on Trypanosoma cruzi [5] it was less than 3.39; with Leishmania infantum [7], 3.86. Further, the CC50 stood at 773 µM in [3] and 986 µM in data set [8].

`Cc1ccc([C@@H]2C[C@H](O)Cc3cc(F)ccc3N2)s1` (relative stereo): the “Selectivity Index” value came out at 6.53 in data set [9], 4.9 in [1] and 18.5 in [4]. Moreover, the pIC50 was 3.79 in the data set with Trypanosoma cruzi [2], 3.91 with Trypanosoma cruzi [5], 4.77 in the data set with Leishmania infantum [6] and less than 3.92 with Leishmania infantum [7]. Moreover, the CC50 worked out at 312 µM in data set [3] and 801 µM in data set [8].

On to `Cc1ccsc1[C@@H]1C[C@H](O)Cc2cc(F)ccc2N1` (relative stereo), for which the “Selectivity Index” value in data set [1] came out at 5.3; in [4], 28.9. For the same molecule, the pIC50 in the data set on Trypanosoma cruzi [2] is 4.34; with Trypanosoma cruzi [5], less than 3.92; with Leishmania infantum [6] it was 4.20; with Leishmania infantum [7] it was less than 3.92. Also, the CC50 was determined as 1810 µM in [3] and 243 µM in data set [8].

`Cc1ccc([C@@H]2C[C@H](O)Cc3cc(OC(F)(F)F)ccc3N2)s1` (relative stereo): the “Selectivity Index” value in data set [1] amounted to 0.4; in [4], 8.6. Moreover, the pIC50 in the data set with Trypanosoma cruzi [2] is 4.18; in the data set on Leishmania infantum [6] it was 4.95. The CC50 in [3] turned out to be 98 µM; in [8], 23.9 µM. The IC50 entry in the data set with Trypanosoma cruzi [5] and with Leishmania infantum [7] (thp-1) was “ND(toxic)” each time.

For the molecule `Cc1ccsc1[C@@H]1C[C@H](O)Cc2cc(OC(F)(F)F)ccc2N1` (relative stereo), the “Selectivity Index” value is given as 2.5 in [1] and 5.5 in [4]. Besides, the values for the negative logarithm of the IC50 (pIC50) in the data set on Trypanosoma cruzi [2], with Leishmania infantum [6] and with Leishmania infantum [7] were 4.97, 4.79 and less than 4.01, respectively. The CC50 in data set [3] stood at 89.7 µM; in data set [8] it was 26.7 µM. In addition, in the data set with Trypanosoma cruzi [5], the IC50 result is reported as “ND(toxic)”.

Turning to `O[C@@H]1Cc2ccccc2N[C@H](c2ccco2)C1` (relative stereo), the “Selectivity Index” value is reported as more than 1.5 in data set [1] and 0.3 in data set [4]. Also, the negative-log IC50 (pIC50) in the data set with Trypanosoma cruzi [2] was 3.05; with Trypanosoma cruzi [5], less than 3.36; with Leishmania infantum [6], 3.16; in the data set on Leishmania infantum [7], less than 3.36. The 50% cytotoxic concentration (CC50) in data set [3] is 236 µM; in [8], more than 1310 µM.

As for `Cc1ccc([C@@H]2C[C@H](O)Cc3ccccc3N2)o1` (relative stereo), the entries for the “Selectivity Index” value in [1] and in data set [4] were 3.1 and 1.4, respectively. In addition, the pIC50 in the data set on Trypanosoma cruzi [2] is 3.92; in the data set with Trypanosoma cruzi [5], less than 3.39; in the data set on Leishmania infantum [6], 3.72; in the data set with Leishmania infantum [7] it was less than 3.39. In addition, the CC50 in [3] worked out at 262 µM; in [8], 370 µM.

As to `Cc1ccc([C@@H]2C[C@H](O)Cc3cc(Cl)ccc3N2)o1` (relative stereo), the “Selectivity Index” value in [9] is on record as 0.93; in data set [1], 4.9; in [4], more than 9.9. Besides, the pIC50 in the data set on Trypanosoma cruzi [2] was 4.21; in the data set on Trypanosoma cruzi [5], 3.49; in the data set on Leishmania infantum [6], 3.96; with Leishmania infantum [7], less than 3.44. In addition, the results for the half-maximal cytotoxic concentration (CC50) in data set [3] and in data set [8] were more than 1080 µM and 300 µM, respectively.

Take `Cc1ccc([C@@H]2C[C@H](O)Cc3cc(F)ccc3N2)o1` (relative stereo): the “Selectivity Index” value is recorded as 7.2 in [1] and more than 8.1 in data set [4]. The pIC50 in the data set on Trypanosoma cruzi [2] was 3.94; with Trypanosoma cruzi [5], less than 3.42; with Leishmania infantum [6] it was 3.85; with Leishmania infantum [7], less than 3.42. The values for the CC50 in data set [3] and in data set [8] were more than 1150 µM and 823 µM, respectively.

Take `O[C@@H]1Cc2cc(OC(F)(F)F)ccc2N[C@H](c2ccco2)C1` (relative stereo): the “Selectivity Index” value in data set [1] is given as 0.3; in data set [4], 2.9. The pIC50 in the data set on Trypanosoma cruzi [2] was 3.22; with Trypanosoma cruzi [5], less than 3.97; in the data set with Leishmania infantum [6], 4.34; with Leishmania infantum [7], less than 3.97. Moreover, the CC50 in data set [3] is 134 µM; in data set [8], 166 µM.

Consider `Cc1ccc([C@@H]2C[C@H](O)Cc3cc(OC(F)(F)F)ccc3N2)o1` (relative stereo), for which the results for the “Selectivity Index” value in [1] and in data set [4] were 1.9 and 9.7, respectively. In addition, the pIC50 in the data set with Trypanosoma cruzi [2] was 4.37; with Trypanosoma cruzi [5] it was less than 3.99; in the data set on Leishmania infantum [6], 4.89; in the data set with Leishmania infantum [7], less than 3.99. The CC50 is 124 µM in data set [3] and 82.1 µM in data set [8].

For the molecule `C[C@@H]1[C@H](O)[C@@H](C)/C=C/C=C/C=C/C=C/C=C/C=C/C=C/[C@H](O[C@@H]2O[C@H](C)[C@@H](O)[C@H](N)[C@@H]2O)C[C@@H]2O[C@](O)(C[C@@H](O)C[C@@H](O)[C@H](O)CC[C@@H](O)C[C@@H](O)CC(=O)O[C@H]1C)C[C@H](O)[C@H]2C(=O)O` [AMPHOTERICIN B], the “Selectivity Index” value amounted to 456.6 in data set [10] and 927.5 in data set [4]. Besides, the pIC50 in the data set with Leishmania infantum [11] is 7.52; with Leishmania infantum [7] it was 8.00. The same molecule had a CC50 in [3] of 29.7 µM.

The values are drawn from ChEMBL document CHEMBL3352355, “Synthesis of novel polysubstituted (2SR,4RS)-2-heteroaryltetrahydro-1,4-epoxy-1-benzazepines and cis-2-heteroaryl-4-hydroxytetrahydro-1H-1-benzazepines as antiparasitic agents” (Eur J Med Chem, 2014).
